Experimental data taken from the RNAGym collection of RNA variant scans (doi:10.1038/s41586-018-0170-7).

B1: tRNA (parent)
chain: GUUCCGUUGGCGUAAUGGUAACGCGUCUCCCUCCUAAGGAGAAGACUGCGGGUUCGAGUCCCGUACGGAACG

Variants of: B1
Experiment: yeast fitness, log relative to wild type (ln ratio); higher = fitter; tRNA-Arg(CCU), competitive growth, 37 C, 1 M NaCl
Method in brief: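 Fitness is the natural log of a genotype's generation count divided by that of the wild type. A combinatorial library of tRNA-Arg(CCU) variants sat on a HIS3 centromeric plasmid in BY4742 lacking the chromosomal gene, from two independent transformations. Pools grew 4 generations in SC-HIS at 30 °C, then ~6.5 generations (~26.5 h) in SC-HIS 1M NaCl at 37 °C, with three outputs per input. Generations came from OD-scaled log2 output/input frequency, inverse-variance weighted across replicates, with variants counted by 125 bp paired-end Illumina sequencing.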

Row | Variant | yeast fitness (ln)
1 | G1A U2C G6U C27U C46U C66U A69G A70U | -0.222
2 | G1A U2C G6U C46U A69G A70U C71U | -0.249
3 | G1A U2C G6U C27U A43C A69G A70U C71U | -0.282
4 | G1A U2C G6U A43C C46U A69G A70G | -0.126
5 | G1A U2C G6A C27U A43C C46U C66U A70U C71U | -0.252
6 | G1A U2C G6U C66U A70U C71U | -0.095
7 | G1A U2C G6U C27U A43C | -0.181
8 | G1A U2C G6A C27U C66U A70G C71U | -0.0371
9 | G1A U2G A43C C46U C66A A70G C71U | -0.187
10 | G1A U2G C27U A43C C46U A70G C71U | -0.223
11 | G1A U2C G6A C66U A69G A70G C71U | -0.0247
12 | G1A U2G A43C C46U | -0.042
13 | G1A U2C G6U C46U C66U A69G A70G C71U | -0.0644
14 | G1A U2C G6U C27U A43C C66A A69G A70G C71U | -0.272
15 | G1A U2G C27U A43C C46U C66A | -0.106
16 | G1A U2C G6A C46U A69G A70U | -0.0526
17 | G1A U2G A43C C46U C66U A69G A70G C71U | -0.323
18 | G1A U2G A43C C66U C71U | -0.257
19 | G1A U2C G6U C66A A69G A70G | -0.126
20 | G1A U2C G6U C66A A69G A70U | 0.0124
21 | G1A U2G A43C C66A A70G C71U | -0.333

Row | Variant | yeast fitness (ln)
22 | G1A U2G | -0.0263
23 | G1A U2G C27U A43C A70U C71U | -0.167
24 | G1A U2C G6U C27U A43C C66A A70G | -0.299
25 | G1A U2G C27U A43C A70G | -0.176
26 | G1A U2G C27U A43C A70U | -0.154
27 | G1A U2C G6A C27U A43C C46U C66U A70G | -0.155
28 | G1A U2C G6A C27U A43C C46U C66U A70U | -0.0654
29 | G1A U2C G6U C27U A70U | -0.134
30 | G1A U2C G6U C27U A70G | -0.186
31 | G1A U2G A43C C46U A70U C71U | -0.00171
32 | G1A U2G A43C C46U C66A A69G A70U C71U | -0.233
33 | G1A U2C G6U C27U C46U A70G | -0.129
34 | G1A U2C G6U C27U C46U A70U | -0.157
35 | G1A U2C G6A C46U A69G A70G C71U | -0.0541
36 | G1A U2C G6U C66A C71U | -0.115
37 | G1A U2C G6U C46U C66U A70G | -0.265
38 | G1A U2C G6U C46U C66U A70U | -0.0663
39 | G1A U2C G6A C27U A43C C66U A70G | -0.3
40 | G1A U2C G6U A43C C46U C71U | -0.143
41 | G1A U2C G6U A43C A70U | -0.153
42 | G1A U2C G6U C27U C66A A70G C71U | -0.0489

Row | Variant | yeast fitness (ln)
43 | G1A U2C G6U A43C C46U C66U A70U C71U | -0.235
44 | G1A U2G A43C C46U A69G A70G C71U | -0.226
45 | G1A U2C G6A C66U A70U C71U | -0.159
46 | G1A U2G C27U A43C A70G C71U | -0.246
47 | G1A U2C G6U A70U | -0.00843
48 | G1A U2C G6U A70G | -0.113
49 | G1A U2G A43C A70U C71U | -0.0335
50 | G1A U2C G6A C66U C71U | -0.083
51 | G1A U2C G6U A69G A70U C71U | -0.277
52 | G1A U2C G6U C27U C46U A69G A70G C71U | -0.272
53 | G1A U2C G6U C27U A69G A70U C71U | -0.467
54 | G1A U2C G6U C27U C46U C66U A69G A70U C71U | -0.518
55 | G1A U2C G6U A43C C46U A69G A70U C71U | -0.343
56 | G1A U2C G6U C27U C46U C66U A70G C71U | -0.169
57 | G1A U2G A43C A70G C71U | -0.207
58 | G1A U2C G6A C27U C46U C71U | -0.157
59 | G1A U2C G6A C27U A43C C71U | -0.295
60 | G1A U2C G6U C27U A43C A70U | -0.14
61 | G1A U2G C27U A43C A69G A70G C71U | -0.262
62 | G1A U2C G6A C27U A43C C46U C66U A70G C71U | -0.0245
63 | G1A U2C G6U C27U C46U C66U A69G A70G C71U | -0.699

Row | Variant | yeast fitness (ln)
64 | G1A U2C G6A C27U C46U C66U A70U C71U | -0.364
65 | G1A U2C G6U C66A A69G A70G C71U | -0.0278
66 | G1A U2C G6U C46U C66U A70G C71U | -0.0224
67 | G1A U2C G6U C66A A70U C71U | -0.16
68 | G1A U2C G6U C46U C66U A69G A70U C71U | -0.317
69 | G1A U2C G6U C27U C46U C66A A69G A70U | -0.116
70 | G1A U2G C27U A43C C46U A69G | -0.212
71 | G1A U2C G6A C27U C46U A69G A70G C71U | -0.489
72 | G1A U2C G6U A70U C71U | -0.158
73 | G1A U2C G6U C46U C66U C71U | -0.0885
74 | G1A U2G A43C A69G A70U C71U | -0.54
75 | G1A U2C G6U A43C C46U C66A A69G A70G C71U | -0.0061
76 | G1A U2G A43C A69G A70G C71U | -0.202
77 | G1A U2C G6U A43C A70U C71U | -0.195
78 | G1A U2C G6A C27U A70U | -0.0756
79 | G1A U2C G6A C46U C66U A70U C71U | -0.0901
80 | G1A U2G A43C C66U | -0.246
81 | G1A U2C G6A C66U A70G | -0.00694
82 | G1A U2C G6A C66U A70U | -0.0837
83 | G1A U2C G6U A43C C66A A69G A70G C71U | -0.0437
